# Measured values as given in BindingDB's records for doi:10.1021/acsmedchemlett.1c00308 (Uniformed Services University of The Health Sciences, 2021).
# System: ERG (ERG oncoprotein, ETS transcription factor) in VCaP cells
# Assay: Inhibition of ERG in human VCaP cells after 48 hrs by Western blotting analysis
# Procedure, shortened: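 In VCaP prostate cancer cells, ERG and RIOK2 protein levels were measured by Western blot after treatment. IC50 values were derived from the concentration-response of protein inhibition.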
row,Compound,IC50 [nM]
1,O=S(=O)(O)c1cccc2c(S(=O)(=O)O)cccc12,> 500
2,Oc1ccc2ccccc2c1/N=N/c1nccs1 [DNDI1417016],310
